Consider one compound from publication PMC11757988 (Scientific Reports, 2025).

Each structure is given as a SMILES string.

The nature of series [1]: Blood compatibility study. The class given is cell-based. As to conditions: rat, heparinized whole blood. The procedure, abridged:
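Rat heparinized blood (0.2 mL) added to 3 mL normal saline containing test material at 1000 µg/mL, saline-only negative and distilled-water positive controls; 1 h at 37 °C with shaking; centrifuged 6000 rpm, 20 min; filtered supernatant read at 545 nm for released hemoglobin; activity = (sample − negative control absorbance)/positive control absorbance.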

A short description of series [2]: In vivo pharmacokinetic study, intravenous. On the set-up: species or system female Wistar rats. Conditions: rat. The procedure, abridged: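 Eight-week-old female Wistar rats (250 ± 10 g), single i.v. dose of test compound solution at 10 mg/kg (nanoparticles at equivalent dose), saline control group. Tail-vein blood (300 µL) at 1–38 h into heparinized tubes; plasma by chilled centrifugation; acetonitrile protein precipitation, nitrogen drying, methanol reconstitution; HPLC-UV with plasma calibration 0.5–20 µg/mL; mean ± SD, n = 6.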

Series [3] can be described thus: Thermogravimetric analysis. The class given is physicochemical. As to conditions: TGA. The procedure, abridged:
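Samples of about 5 mg in platinum pans heated from 5 °C to 900 °C at 10 °C per min under nitrogen flowing at 60 mL per min; percentage weight loss recorded against temperature.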

[4] abbreviates: female, Wistar, plasma, iv, 10 mg/kg.
Where [5] appears, read: i.v., DZ 10 mg/kg equivalent, n = 6, listed as DZ-Solution.

As a reminder, the MRT inf is the average time that molecules of a dose stay in the body. Usually Tmax stands for the time at which the peak concentration occurs. The term AUC(0-inf) denotes total exposure, with the tail of the curve extrapolated. What is called Cmax is the peak of the concentration-time curve. What is called half-life is how long it takes for the measured level to halve. Compound `O=c1c(-c2ccc(O)cc2)coc2cc(O)ccc12` [DZ, daidzein] returned a hemolysis at 1 h, 1000 µg/mL in series [1] of 0.98 ± 0.14%. In series [2] (setting [4]), the mean residence time (MRT inf) was 2.97 ± 0.95 h and the Tmax was found to be 1 ± 0.78 h. Moreover, in series [2] (female, Wistar, plasma, iv, 10 mg/kg, AUC0−∞, DZ 10 mg/kg equivalent, n = 6), the AUC(0-inf) was 2300 µg·h/mL. In addition, in series [2] (female, Wistar, plasma, iv, 10 mg/kg, C max, DZ 10 mg/kg equivalent, n = 6), the Cmax stood at 382 µg/mL. Also, in series [2] (female, Wistar, plasma, iv, 10 mg/kg, t1/2, rat, DZ 10 mg/kg equivalent, n = 6), the half-life is 3.45 h. Moreover, in series [2] (setting [5]), the “AUC0−∞” value amounted to 2299.73 ± 0.67 µg·h/mL, the C max was 381.59 ± 1.12 µg/mL and the t1/2 stood at 3.44 ± 0.44 h. In addition, the “Temperature at which decomposition started” value in series [3] is 340–350 °C.
